Calls of active or inactive are those of the source. The calls are words filed in the database; no cut-off is given here.
Assays:
[1] = molecular target: T1, Melanocyte-stimulating hormone receptor (Homo sapiens, UniProt Q01726); assay: Agonist activity at human melanocortin 1 receptor expressed in HEK293 cells assessed as cAMP accumulation at 10 uM realtive to MT2; type: functional, cell-based
In short: (§1)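 cAMP accumulation assay in stably transfected HEK293 cells: 0.5 mM IBMX preincubation, 3 min ligand exposure at 37 °C, [3H]cAMP/PKA binding read-out against a standard curve. The cAMP produced at 10 μM ligand is expressed as percent of that produced by 10 μM MT-II (% max effect).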

[2] = molecular target: T2, Melanocortin receptor 5 (Homo sapiens, UniProt P33032); assay: Displacement of [125I]-[Nle4, D-Phe7]alpha-MSH from human melanocortin 5 receptor expressed in HEK293 cells at 10 uM; type: cell-based
T2 sequence (P33032 whole entry): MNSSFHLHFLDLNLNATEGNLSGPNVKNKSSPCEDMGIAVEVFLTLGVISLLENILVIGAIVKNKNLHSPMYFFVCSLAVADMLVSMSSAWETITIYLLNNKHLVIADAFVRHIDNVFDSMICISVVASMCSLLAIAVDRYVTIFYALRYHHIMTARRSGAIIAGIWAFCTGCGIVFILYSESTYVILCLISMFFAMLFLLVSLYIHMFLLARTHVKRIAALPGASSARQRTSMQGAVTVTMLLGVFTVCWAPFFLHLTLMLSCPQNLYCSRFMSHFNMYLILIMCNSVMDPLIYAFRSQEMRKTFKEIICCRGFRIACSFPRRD

[3] = molecular target: T3, Melanocortin receptor 4 (Homo sapiens, UniProt P32245); assay: Agonist activity at human melanocortin 4 receptor expressed in HEK293 cells assessed as cAMP accumulation at 10 uM; type: functional, cell-based; in short: as §1
T3 sequence (P32245 whole entry): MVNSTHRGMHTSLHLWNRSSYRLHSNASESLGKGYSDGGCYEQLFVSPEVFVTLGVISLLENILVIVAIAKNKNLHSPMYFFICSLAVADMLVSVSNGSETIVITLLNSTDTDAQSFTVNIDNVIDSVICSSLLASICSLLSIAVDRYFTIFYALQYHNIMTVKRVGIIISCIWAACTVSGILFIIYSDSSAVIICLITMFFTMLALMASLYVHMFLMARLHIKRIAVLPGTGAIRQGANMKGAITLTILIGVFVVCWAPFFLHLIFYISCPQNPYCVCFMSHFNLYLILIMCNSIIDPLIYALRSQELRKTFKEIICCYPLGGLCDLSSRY

[4] = molecular target: T3, Melanocortin receptor 4; assay: Displacement of [125I]-[Nle4, D-Phe7]alpha-MSH from human melanocortin 4 receptor expressed in HEK293 cells at 10 uM; type: cell-based
[5] = molecular target: T2, Melanocortin receptor 5; assay: Agonist activity at human melanocortin 5 receptor expressed in HEK293 cells assessed as cAMP accumulation at 10 uM realtive to MT2; type: functional, cell-based; in short: as §1
[6] = molecular target: T3, Melanocortin receptor 4; assay: Agonist activity at human melanocortin 4 receptor expressed in HEK293 cells assessed as cAMP accumulation at 10 uM realtive to MT2; type: functional, cell-based; in short: as §1
[7] = molecular target: T2, Melanocortin receptor 5; assay: Agonist activity at human melanocortin 5 receptor expressed in HEK293 cells assessed as cAMP accumulation at 10 uM; type: functional, cell-based; in short: as §1
[8] = molecular target: T4, Melanocortin receptor 3 (Homo sapiens, UniProt P41968); assay: Agonist activity at human melanocortin 3 receptor expressed in HEK293 cells assessed as cAMP accumulation at 10 uM realtive to MT2; type: functional, cell-based; in short: as §1
T4 sequence (P41968 whole entry): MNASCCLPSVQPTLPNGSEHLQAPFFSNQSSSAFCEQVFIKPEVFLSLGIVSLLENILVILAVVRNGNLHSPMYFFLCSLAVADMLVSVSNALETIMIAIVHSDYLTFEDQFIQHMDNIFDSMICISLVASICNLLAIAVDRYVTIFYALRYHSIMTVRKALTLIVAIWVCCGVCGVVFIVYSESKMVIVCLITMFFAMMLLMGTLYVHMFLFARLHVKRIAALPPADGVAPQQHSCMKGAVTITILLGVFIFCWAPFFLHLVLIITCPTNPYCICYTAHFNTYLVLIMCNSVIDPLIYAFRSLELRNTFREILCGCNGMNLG

[9] = molecular target: T4, Melanocortin receptor 3; assay: Agonist activity at human melanocortin 3 receptor expressed in HEK293 cells assessed as cAMP accumulation; type: functional, cell-based
In short: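 Stably transfected HEK293 cells seeded 48 h before assay (50000 cells/well), rinsed, preincubated 1 min at 37 °C in Earle's balanced salt solution with 0.5 mM IBMX, then given peptide at varying concentrations for 3 min at 37 °C. Stopped with ice-cold Tris/EDTA and boiling 7 min. cAMP measured by [3H]cAMP competition for PKA against a standard curve. EC50 by nonlinear least-squares fit, mean of two experiments in triplicate.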

[10] = molecular target: T4, Melanocortin receptor 3; assay: Displacement of [125I]-[Nle4, D-Phe7]alpha-MSH from human melanocortin 3 receptor expressed in HEK293 cells; type: cell-based
In short: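 Whole HEK293 cells stably expressing each hMCR, seeded 48 h before assay (50000 cells/well), washed in MEM with 25 mM bicarbonate. Cells incubated 40 min at 37 °C with unlabeled peptide plus [125I]-NDP-α-MSH (33.06 pM, 20000 cpm/well) in MEM, 25 mM HEPES pH 7.4, 0.2% BSA, 1 mM 1,10-phenanthroline, leupeptin, bacitracin. Cells washed, lysed with NaOH/Triton X-100, and gamma-counted. IC50 by nonlinear fit, two experiments in triplicate […].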

[11] = molecular target: T1, Melanocyte-stimulating hormone receptor; assay: Displacement of [125I]-[Nle4, D-Phe7]alpha-MSH from human melanocortin 1 receptor expressed in HEK293 cells at 10 uM; type: cell-based
[12] = molecular target: T1, Melanocyte-stimulating hormone receptor; assay: Agonist activity at human melanocortin 1 receptor expressed in HEK293 cells assessed as cAMP accumulation at 10 uM; type: functional, cell-based; in short: as §1
[13] = molecular target: T4, Melanocortin receptor 3; assay: Displacement of [125I]-[Nle4, D-Phe7]alpha-MSH from human melanocortin 3 receptor expressed in HEK293 cells at 10 uM; type: cell-based
[14] = molecular target: T4, Melanocortin receptor 3; assay: Agonist activity at human melanocortin 3 receptor expressed in HEK293 cells assessed as cAMP accumulation at 10 uM; type: functional, cell-based; in short: as §1

T1 sequence (Q01726 whole entry, looked up): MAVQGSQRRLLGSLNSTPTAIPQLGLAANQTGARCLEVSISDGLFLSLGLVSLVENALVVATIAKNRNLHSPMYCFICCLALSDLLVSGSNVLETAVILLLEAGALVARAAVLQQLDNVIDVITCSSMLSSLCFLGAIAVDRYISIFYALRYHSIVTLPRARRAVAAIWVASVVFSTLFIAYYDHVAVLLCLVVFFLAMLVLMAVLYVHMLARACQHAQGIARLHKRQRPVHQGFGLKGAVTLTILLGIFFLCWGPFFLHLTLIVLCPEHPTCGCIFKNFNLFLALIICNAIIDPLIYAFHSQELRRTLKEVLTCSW

Compound	Activity [1] [%]	Activity [2]	Activity [3]	Activity [4]	Activity [5] [%]	Activity [6] [%]	Activity [7]	Activity [8] [%]	EC50 [9] [µM]	IC50 [10] [µM]	Activity [11]	Activity [12]	Activity [13]	Activity [14]
N=C(N)NCCC[C@@H]1NC(=O)[C@H](Cc2ccc(N)cc2)NC(=O)[C@H](Cc2cnc[nH]2)NC(=O)c2cc([N+](=O)[O-])ccc2SC[C@@H](C(N)=O)NC(=O)[C@H](Cc2c[nH]c3ccccc23)NC1=O	9	inactive	inactive	inactive	0	0	inactive	5	–	–	–	–	–	–
NC(=O)[C@@H]1CSc2ccc([N+](=O)[O-])cc2C(=O)N[C@@H](Cc2cnc[nH]2)C(=O)N[C@H](Cc2ccccc2)C(=O)N[C@@H](CCCN=C(N)N)C(=O)N[C@H](Cc2ccc3ccccc3c2)C(=O)N1	–	–	–	–	–	–	–	–	0.33	> 8	–	–	–	–
N=C(N)NCCC[C@@H]1NC(=O)[C@H](CCCNC(N)=O)NC(=O)[C@H](Cc2cnc[nH]2)NC(=O)c2cc([N+](=O)[O-])ccc2SC[C@@H](C(N)=O)NC(=O)[C@H](Cc2c[nH]c3ccccc23)NC1=O	0	inactive	inactive	inactive	0	0	inactive	0	–	–	inactive	inactive	inactive	inactive
N=C(N)NCCC[C@H]1NC(=O)[C@@H](Cc2ccccc2)NC(=O)[C@H](Cc2cnc[nH]2)NC(=O)c2cc([N+](=O)[O-])ccc2SC[C@@H](C(N)=O)NC(=O)[C@H](Cc2c[nH]c3ccccc23)NC1=O	0	inactive	inactive	inactive	0	0	inactive	0	–	> 10	inactive	inactive	–	inactive
N=C(N)NCCC[C@@H]1NC(=O)[C@@H](Cc2ccc3ccccc3c2)NC(=O)[C@H](Cc2cnc[nH]2)NC(=O)c2cc([N+](=O)[O-])ccc2SC[C@@H](C(N)=O)NC(=O)[C@H](Cc2c[nH]c3ccccc23)NC1=O	> 100	–	inactive	inactive	0	0	inactive	0	–	–	–	–	–	inactive
NCCCC[C@@H]1NC(=O)[C@@H](Cc2ccccc2)NC(=O)[C@H](Cc2cnc[nH]2)NC(=O)c2cc([N+](=O)[O-])ccc2SC[C@@H](C(N)=O)NC(=O)[C@H](Cc2c[nH]c3ccccc23)NC1=O	0	inactive	inactive	inactive	0	0	inactive	0	–	> 1	inactive	inactive	–	inactive
N=C(N)NCCC[C@@H]1NC(=O)[C@@H](Cc2ccccc2)NC(=O)[C@H](Cc2cnc[nH]2)NC(=O)c2cc([N+](=O)[O-])ccc2SC[C@@H](C(N)=O)NC(=O)[C@H](Cc2ccc3ccccc3c2)NC1=O	110	–	inactive	–	0	3	inactive	> 100	–	–	–	–	–	–
N=C(N)NCCC[C@@H]1NC(=O)[C@@H](Cc2ccccc2)NC(=O)[C@H](Cc2cnc[nH]2)NC(=O)c2cc([N+](=O)[O-])ccc2SC[C@@H](C(N)=O)NC(=O)[C@H](Cc2c[nH]c3ccccc23)NC1=O	100	–	–	–	100	100	–	100	–	–	–	–	–	–
